Experimental data: ChEMBL document CHEMBL2086375 (Bioorg Med Chem, 2012); call rule not given here

What was measured:
[1] = Prodrug activation in simulated intestinal fluid at 0.01 mg/mL after 60 mins by LC/MS analysis; conditions: simulated gi fluid, 1 h
How it was run: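 Compound at 0.01 mg/mL in simulated intestinal fluid, mixed and held at 37 °C for 60 min. Samples were injected consecutively onto a C18 reverse-phase HPLC column for analysis. Results are percent disappearance of prodrug.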

Liver = assay: Prodrug activation in mouse liver microsomes at 1 uM incubated for 10 mins prior to NADPH addition measured after 30 mins by LC/MS/MS analysis; design: species or system Microsome; conditions: 0.5 h
How it was run: (§1)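 Liver microsomes were pre-warmed with compound at 37 °C for 10 min, and the reaction was started with NADPH at 1 mM final. A parallel incubation without NADPH served as control. After 30 min at 37 °C, samples were quenched with acetonitrile containing 0.1% formic acid and internal standard, then centrifuged. Supernatant was diluted fivefold and read by LC/MS/MS (SRM, positive ESI). Results are percent of control remaining.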

Liver microsomes [2] = assay: Prodrug activation in human liver microsomes at 1 uM incubated for 10 mins prior to NADPH addition measured after 30 mins by LC/MS/MS analysis; design: species or system Microsome; conditions: 0.5 h; how it was run: as §1
[3] = Half life in simulated gastric fluid at 1 mg/mL; assay type: physicochemical
[4] = Half life in simulated intestinal fluid at 1 mg/mL; assay type: physicochemical; conditions: simulated gi fluid
Liver microsomes [5] = assay: Half life in human liver microsomes at 1 uM; assay type: ADME, Microsome
[6] = Half life in human plasma at 1 uM; assay type: ADME, cell-free
Liver microsomes [7] = assay: Metabolic stability in human liver microsomes assessed as high CYP1A2 activity-mediated metabolism measured as compound remaining at 1 uM incubated for 10 mins prior to NADPH addition measured after 30 mins by LC/MS/MS analysis relative to control; conditions: 0.5 h
Liver microsomes [8] = assay: Metabolic stability in human liver microsomes assessed as low CYP1A2 activity-mediated metabolism measured as compound remaining at 1 uM incubated for 10 mins prior to NADPH addition measured after 30 mins by LC/MS/MS analysis relative to control; conditions: 0.5 h
Liver microsomes [9] = assay: Metabolic stability in human liver microsomes assessed as low CYP1A2 activity-mediated metabolism measured as compound remaining at 1 uM after 30 mins by LC/MS/MS analysis relative to control; conditions: 0.5 h
Liver microsomes [10] = conditions: human, 0.5 h, 1 µM
Liver microsomes [11] = assay: Drug metabolism in human liver microsomes assessed as high CYP1A2 activity-mediated N-hydroxyriluzole formation at 1 uM incubated for 10 mins prior to NADPH addition measured after 30 mins by LC/MS/MS analysis; assay type: ADME, Microsome; conditions: 0.5 h

Structure (SMILES)	Drug metabolism [1] [%]	Drug metabolism (Liver) [%]	Drug metabolism (Liver microsomes [2]) [%]	other results
CC(C)[C@H](N)C(=O)Nc1nc2ccc(OC(F)(F)F)cc2s1	40	40	6	
N[C@@H](Cc1ccccc1)C(=O)Nc1nc2ccc(OC(F)(F)F)cc2s1		2	0	
N[C@H](Cc1ccccc1)C(=O)Nc1nc2ccc(OC(F)(F)F)cc2s1	0	12	18	
N[C@@H](COCc1ccccc1)C(=O)Nc1nc2ccc(OC(F)(F)F)cc2s1	0	0	15	half-life at 1 mg/mL [3]: > 1 h; t1/2 [4]: 1.63 h; t1/2 (Liver microsomes [5]): > 1 h; half-life at 1 µM [6]: 5 h; Stability (Liver microsomes [7]): 70%; Stability (Liver microsomes [8]): 78%; Stability (Liver microsomes [9]): 76%; Stability (Liver microsomes [10]): 77%
N[C@H](COCc1ccccc1)C(=O)Nc1nc2ccc(OC(F)(F)F)cc2s1		24	0	
CN(C)CCCOC(=O)Nc1nc2ccc(OC(F)(F)F)cc2s1	0	71	0	
NCC1(CC(=O)Nc2nc3ccc(OC(F)(F)F)cc3s2)CCCCC1	50			
O=C(Cc1ccccc1[N+](=O)[O-])Nc1nc2ccc(OC(F)(F)F)cc2s1	0	59	22	
Nc1nc2ccc(OC(F)(F)F)cc2s1 [RILUZOLE]				Drug metabolism (Liver microsomes [11]): Active

The next lines start with results.

Drug metabolism [1] [%]	Drug metabolism (Liver) [%]	Drug metabolism (Liver microsomes [2]) [%]	Structure (SMILES)	other results
50	1	0	C[C@H](N)C(=O)Nc1nc2ccc(OC(F)(F)F)cc2s1	
50	10	4	C[C@@H](N)C(=O)Nc1nc2ccc(OC(F)(F)F)cc2s1	
0	10	0	COC(=O)Nc1nc2ccc(OC(F)(F)F)cc2s1	
0	8	7	CCOC(=O)Nc1nc2ccc(OC(F)(F)F)cc2s1	
0	15	34	CCCOC(=O)Nc1nc2ccc(OC(F)(F)F)cc2s1	
0	53	13	CCCCOC(=O)Nc1nc2ccc(OC(F)(F)F)cc2s1	
0	23	14	CCC(C)OC(=O)Nc1nc2ccc(OC(F)(F)F)cc2s1 (centres undefined)	
0	13	10	CN(C)CCOC(=O)Nc1nc2ccc(OC(F)(F)F)cc2s1	
0	70	0	O=C(O)CCC(=O)Nc1nc2ccc(OC(F)(F)F)cc2s1	
0	77	34	COC(=O)CCC(=O)Nc1nc2ccc(OC(F)(F)F)cc2s1	
0	0	21	CC(C)(C)OC(=O)CCC(=O)Nc1nc2ccc(OC(F)(F)F)cc2s1	
10	0	4	O=C(CCC(=O)Nc1nc2ccc(OC(F)(F)F)cc2s1)NCc1cccnc1	
60			O=C(CCC(=O)Nc1nc2ccc(OC(F)(F)F)cc2s1)NCCN1CCOCC1	
0	66	19	NCCCC(=O)Nc1nc2ccc(OC(F)(F)F)cc2s1	
